SR-BI uptake up – SR-BI HDL lipid transfer activation; 0.096% of 320,000 active; CHO ldlA[mSR-BI] cells, DiI-HDL uptake fluorescence, 3 h; 100 = double the neutral-control signal; activation, % at 12.5 µM;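 active means mean replicate activation of at least 60% and every replicate at or above 60%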;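 further: 0% = median plate neutral-control signal and 100% = twice that signal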
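Test system: SR-BI-overexpressing, LDLR-lacking CHO cells. Measured by: DiI fluorescence, bottom read. Medium: Ham's F12 with 0.5% BSA, HEPES 25 mM, pH 7.4. Timing: 3 h uptake period with compound, 37 °C.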
ABCB6 inh 2 – inhibitors of human ABC transporter ABCB6; Q9NP58; K562-ABCB6 porphyrin accumulation, flow cytometry, 1 h; active compounds read low; fluorescence ratio to DMSO, % at 10 µM; 0.19% of 360,000 active;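 active means fluorescence ratio to DMSO below 75%, the collection mean minus 3 SD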;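 further: signal is porphyrin accumulated inside mitochondria; 100% equals median channel fluorescence of DMSO control wells; lower ratio means ABCB6 inhibition with less porphyrin fluorescence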
Target sequence (Q9NP58 whole entry, looked up): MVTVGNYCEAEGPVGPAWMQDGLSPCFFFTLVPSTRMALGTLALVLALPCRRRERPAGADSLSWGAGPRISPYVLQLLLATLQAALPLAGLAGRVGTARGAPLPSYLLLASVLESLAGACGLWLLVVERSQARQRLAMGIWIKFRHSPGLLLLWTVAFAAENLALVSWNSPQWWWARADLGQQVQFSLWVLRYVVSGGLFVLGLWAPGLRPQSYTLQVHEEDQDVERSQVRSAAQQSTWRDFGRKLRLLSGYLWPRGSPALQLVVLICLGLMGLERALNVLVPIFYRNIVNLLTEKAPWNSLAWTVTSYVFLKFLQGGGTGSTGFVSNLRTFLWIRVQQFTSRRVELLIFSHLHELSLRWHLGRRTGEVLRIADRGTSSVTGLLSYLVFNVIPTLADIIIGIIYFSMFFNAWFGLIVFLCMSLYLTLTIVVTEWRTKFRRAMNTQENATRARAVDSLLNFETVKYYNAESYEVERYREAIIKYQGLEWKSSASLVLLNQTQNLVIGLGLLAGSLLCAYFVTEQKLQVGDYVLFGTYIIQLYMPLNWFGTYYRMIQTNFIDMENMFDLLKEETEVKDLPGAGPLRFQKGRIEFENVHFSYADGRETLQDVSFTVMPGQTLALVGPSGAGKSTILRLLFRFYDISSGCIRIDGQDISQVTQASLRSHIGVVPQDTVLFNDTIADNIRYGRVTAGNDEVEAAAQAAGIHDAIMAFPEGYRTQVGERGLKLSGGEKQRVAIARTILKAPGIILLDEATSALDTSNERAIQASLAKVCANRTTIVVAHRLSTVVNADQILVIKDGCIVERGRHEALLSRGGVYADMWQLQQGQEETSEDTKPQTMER
FXN GAA850 act – frataxin GAA850 promoter activation; HEK293 lucGAA850 FXN promoter luciferase reporter, 24 h; percent of 10 µM SAHA response; activation, % at 6 µM; 0.56% of 360,000 active;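 active means activation above the average of all compounds screened plus 3 SD, cutoff fixed separately per campaign, cut at about 7.5% in these data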;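 further: 0% = DMSO wells and 100% = 10 µM SAHA wells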
HIF activator – HIF pathway transcriptional activation; 0.32% of 300,000 active; activation, % at 7.5 µM (by protocol); U2OS HRE-luciferase reporter, luminescence; normalized: DMSO 0%, desferrioxamine 100%;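 active means mean activation of at least 10% of the iron chelator positive control signal, with at least half of replicates also reaching 10%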
AHR activator – human AHR activation | P35869 | AHR-responsive luciferase reporter cells, luminescence | activation, % at 5 µM | 2.5% of 320,000 active; in the data active means activation above about 47%;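 further: 0% = vehicle wells and 100% = reference agonist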
SR-BI DiI inh – mouse SR-BI HDL lipid transfer inhibition; ldlA[mSR-BI] CHO cells, DiI-HDL uptake fluorescence, 3 h; inhibition, % at 12.5 µM; 0.96% of 320,000 active; AID 488896;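 active means mean replicate inhibition of at least 70% and a set share of replicates each scoring 70 or more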;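 further: 0% = median of neutral control wells and 100% = median of positive control wells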
GAA30 counter – counter-screen for GAA850 frataxin promoter activators: GAA30 promoter activation; activation, % at 6 µM; AID 588350; HEK293 lucGAA30 FXN promoter luciferase, 24 h; DMSO = 0%, 5 µM ipriflavone = 100%; shares compounds with FXN GAA850 act; 66% of 1,900 active;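 active means mean activation above the mean of solvent-only control wells plus 3 SD, cut at about 22% in these data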;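 further: counterscreen of GAA850 promoter hits where activity marks nonselective or luminescence artifacts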
GAA850 confirm – confirmation of GAA850 frataxin (FXN) promoter activators. shares compounds with FXN GAA850 act. HEK293 lucGAA850 FXN promoter luciferase reporter, 24 h; 100% = activation by SAHA. activation, % at 6 µM. 86% of 1,900 active. AID 588351;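 active means mean activation above a set limit taken from the primary screen, cut at about 8% in these data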;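 further: 0% = DMSO wells and 100% = 10 µM SAHA wells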
* = called active by the depositor; / = no result given; ! = a repeat was not active. An excerpt weighted towards active compounds, which were near 3.9% of everything screened.

SMILES	SR-BI uptake up	ABCB6 inh 2	FXN GAA850 act	HIF activator	AHR activator	SR-BI DiI inh	GAA30 counter	GAA850 confirm
CCOc1ccccc1NS(=O)(=O)c1ccc2[nH]c(=O)ccc2c1	11.8	96.0	0.6	-3.6	/	-11.8	/	/
O=C(COc1ccccc1)N(Cc1ccco1)C1CCS(=O)(=O)C1 (centres undefined)	10.4	98.0	-0.4	0.1	-1.7	-10.4	/	/
COc1cc(C(=O)NCCOc2cc(C)ccc2C(C)C)cc(OC)c1OC	-34.9	92.0	-0.7	1.4	6.1	34.9	/	/
O=C(NCc1cccnc1)NC1(C(F)(F)F)Oc2ccc(Cl)cc2O1 (centres undefined)	9.6	107.0	12.3*	0.7	3.1	-11.7	25.6*	18.4*
O=C(Nc1nccs1)c1ccc(S(=O)(=O)NCc2cccs2)cc1	-4.1	98.0	2.5	0.7	4.5	4.1	/	/
COc1ccc(NC(=O)Nc2cnccn2)c(OC)c1	/	100.0	3.3	1.3	1.8	11.5	/	/
COc1cc2sc3cc(NCC[C@@H]4CCCN4C)ccc3c(=O)c2cc1OC	-62.9	93.0	9.9*	/	8.3	62.9	83.1*	42.5*
CCn1nnc2sc3c(c2c1=O)CCC(C)C3 (centres undefined)	-8.5	88.0	3.7	1.9	-1.6	8.5	/	/
CCN(CC)S(=O)(=O)c1ccc(OC(C)C)nc1	16.8	104.0	1.0	-0.4	-0.6	-16.8	/	/
CCN(C[C@H]1N[C@@](CC)(C(=O)OC)[C@H]2C(=O)N(Cc3ccccc3)C(=O)[C@@H]12)S(=O)(=O)c1ccc(C)cc1	/	99.0	10.1*	/	-1.0	/	11.0	8.1*
Cc1nc(/N=C(\N)NC(=O)c2ccccc2)nc2ccccc12	-11.9	101.0	8.3*	2.3	63.1*	11.9	97.2*	32.5*
Cc1cc2c(c(=O)n1CCCn1ccnc1)C(c1ccco1)C(C#N)=C(N)O2 (centres undefined)	7.1	100.0	-2.5	-0.3	2.0	-7.1	/	/
Cn1c(C(=O)NC2CCCCC2)cc2c(=O)n3ccccc3nc21	5.6	100.0	5.9	2.8	-4.0	-5.6	/	/
c1ccc(CSc2nc3ccccc3[nH]2)cc1	-5.7	94.0	7.9*	2.4	1.1	5.7	91.2*	29.2*
CCOC(=O)[C@H]1[C@H]2COc3ccc(C)cc3[C@@H]2N2C(=O)c3ccccc3NC(=O)[C@@]12C	18.2	100.0	-4.5	/	-1.8	-18.2	/	/
CN1CN(C)c2cccc3cccc1c23	-17.0	94.0	-0.8	0.3	3.1	17.0	/	/
CC1CC(C)(C)NC(=S)N1CCCC(=O)Nc1ccc(Cl)cc1 (centres undefined)	-5.8	93.0	2.1	-0.2	1.1	5.8	/	/
CCOC(=O)c1ccc(N=c2sc(C(=O)OC)cc(=O)n2Cc2ccco2)cc1	9.6	100.0	15.0*	0.4	-1.5	-9.6	6.8	35.2*
COC(=O)c1nc(N)sc1C(C)C	5.4	102.0	-0.3	-0.5	0.9	-5.4	/	/
O=C(C[n+]1cc(Br)cc(Br)c1)c1ccc(Cl)cc1	-24.8	105.0	1.2	-0.2	8.7	24.8	/	/
COc1ccc2c(c1)oc(=O)c1cc(OC)ccc12	-15.0	97.0	7.9*	2.8	0.0	15.0	122.3*	43.9*
CCN(CC)CCCNC(=O)C1CCCN(c2nnc(N3CCCC3=O)s2)C1 (centres undefined)	22.2	100.0	1.0	-1.0	0.4	-22.2	/	/
COc1cc2nc(NC(=O)c3ccccc3)[nH]c(=O)c2cc1OC	-68.7	101.0	-3.5	-1.1	5.2	68.7	/	/
O=C(CNc1ccc2ccccc2c1)N/N=C/c1ccncc1	-1.8	106.0	-2.0	-8.6	44.1	1.8	/	/
COc1ccc(-c2nn3c(C4CCCCC4)nnc3s2)cc1OC	-23.0	94.0	12.5*	-0.7	6.8	23.0	12.9	9.7*
SMILES	SR-BI uptake up	ABCB6 inh 2	FXN GAA850 act	HIF activator	AHR activator	SR-BI DiI inh	GAA30 counter	GAA850 confirm
N#C/C(=C\c1ccncc1)c1nc2ccccc2[nH]1	-9.0	104.0	8.8*	0.1	/	9.0	33.2*	9.3*
Cc1ccccc1NC(=O)N1CCCC(c2nc(-c3ccc(F)cc3)no2)C1 (centres undefined)	-5.7	91.0	0.1	0.7	11.2	5.7	/	/
Cc1ccc(C(=O)Nc2cccc(C(=O)NCc3ccco3)c2)cc1	-49.8	87.0	0.7	1.1	26.6	49.8	/	/
O=C(Nc1ccccc1O)c1ccc(NC(=O)C2CC2)cc1	-27.9	100.0	11.1*	57.8*	10.7	27.9	128.1*	64.0*
CNc1nc(-c2cccs2)cc(C(F)(F)F)c1C#N	8.4	102.0	2.5	-0.2	5.7	-8.4	/	/
O=C(Nc1ccc(N2CCCCC2)cc1)c1ccc([N+](=O)[O-])o1	-24.0	97.0	12.8*	4.7	10.6	24.0	114.2*	67.4*
CC(=O)Cn1nnc2sc3c(c2c1=O)CCC(C(C)(C)C)C3 (centres undefined)	1.3	93.0	8.2*	4.5	2.0	-1.3	118.7*	44.9*
CCOC(=O)c1c(C)n(C)c2ccc(OC(C)=O)cc12	10.0	82.0	0.6	0.6	24.6	-10.0	/	/
O=C1COc2ccccc2N1Cc1ccc(Cl)cc1	-10.2	92.0	1.1	-0.2	2.2	10.2	/	/
Nc1nn2cc(-c3ccc(Br)cc3)nc2c2ccccc12	/	98.0	11.6*	3.8	65.5*	/	119.9*	49.5*
CCOC(=O)C1=C(O)C(=O)N(c2ccc(S(N)(=O)=O)cc2)C1c1ccc(OC)cc1 (centres undefined)	52.5	100.0	2.5	-0.5	-3.3	-52.5	/	/
COc1ccc2c(c1OC)C(=O)N1C2SC(C)(C)[C@H]1C(=O)NC1CCCC1 (some centres undefined)	-11.9	100.0	-1.2	0.1	2.3	11.9	/	/
COc1ccc(C2N(c3ccc(Cl)cc3)C(=O)C3CCCN32)cc1 (centres undefined)	-5.2	105.0	13.1*	0.9	1.3	5.2	-5.4	2.9
CC(=O)c1ccc(OCC(O)CN2CCN(Cc3ccc4c(c3)OCO4)CC2)cc1 (centres undefined)	1.7	102.0	9.3*!	/	-1.4	-1.7	22.4*	5.8
O=c1oc2cc(O)ccc2s1	10.0	103.0	9.6*	-0.1	-0.1	-10.0	-3.6	15.6*
CCCNC(=O)c1cc(-c2ccco2)on1	20.0	99.0	22.0*	16.1*	8.8	-20.0	127.5*	57.4*

Source: PubChem BioAssay
